Calls of active or inactive are those of the source. The rule behind the calls is not given here.
What was measured:
Tubulin (Homo sapiens) [1] = molecular target: T1, Tubulin (Homo sapiens) (UniProt P68371+Q9H4B7+P0DPH7+P68366+Q13509+Q71U36+P04350+Q3ZCM7+P07437+P68363+Q9BQE3+Q6PEY2+Q13885+Q9BVA1+Q9BUF5); assay: Inhibition of tubulin polymerization in human MCF7 cells assessed as chromatin condensation at 1 uM after 24 hrs by Hoechst 33258 staining-based fluorescence microscopic analysis; assay type: cell-based
Outline: (§1)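 Cells seeded at 12.5 × 10^4 per well and exposed to 1 µM compound for 24 h. Nuclei were stained with Hoechst 33258 (10 µg/mL, 30 min, 37 °C), then fixed in 4% formaldehyde/PBS (15 min, RT). Cells were permeabilized with 1% Triton X-100, blocked with 2% BSA/PBS for 1 h, and incubated with anti-α-tubulin-FITC (1:50) overnight at 4 °C. Imaged by fluorescence microscopy.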

Tubulin (Homo sapiens) [2] = molecular target: T1, Tubulin (Homo sapiens); assay: Inhibition of tubulin polymerization in human A431 cells assessed as micronuclei formation at 1 uM after 24 hrs by ELISA; assay type: cell-based
Tubulin (Homo sapiens) [3] = molecular target: T1, Tubulin (Homo sapiens); assay: Inhibition of tubulin polymerization in human MDA-MB-231 cells assessed as chromatin condensation at 1 uM after 24 hrs by Hoechst 33258 staining-based fluorescence microscopic analysis; assay type: cell-based; outline: as §1
SK-OV-3 [4] = assay: Induction of apoptosis in human SKOV3 cells assessed as increase in histone-associated DNA fragments in oligonucleosomes after 24 hrs by ELISA; assay type: functional, cell-based
Outline: (§2)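 Cells (2 × 10^4) were incubated for 24 h at 0.1, 0.5 or 1 µM, lysed and centrifuged. Supernatants went onto a streptavidin plate with anti-histone-biotin and anti-DNA-peroxidase for 2 h, followed by ABTS for 30 min and a reading at 405 nm. Nucleosome content was expressed as an enrichment factor, as mean ± SD of three experiments.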

Tubulin [5] = assay: Inhibition of tubulin polymerization in human HaCaT cells assessed as micronuclei formation at 1 uM after 24 hrs by ELISA; assay type: cell-based
MDA-MB-231 [6] = assay: Induction of apoptosis in human MDA-MB-231 cells after 24 hrs by FITC Annexin V/propidium iodide staining-based FACScan flow cytometric analysis; assay type: functional, cell-based
Outline: (§3)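 After 24 h of compound exposure, 1 × 10^6 cells were labelled with annexin V-FITC and PI for 15 min at 25 °C in the dark. They were read on a FACScan with 488 nm excitation, detecting FITC at 525 nm and PI at 620 nm. Results are mean ± SD of three independent experiments, with Dunnett's test against control.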

Tubulin (Homo sapiens) [7] = molecular target: T1, Tubulin (Homo sapiens); assay: Inhibition of tubulin polymerization in human SKOV3 cells assessed as chromatin condensation at 1 uM after 24 hrs by Hoechst 33258 staining-based fluorescence microscopic analysis; assay type: cell-based; outline: as §1
Tubulin [8] = assay: Inhibition of tubulin polymerization in human HaCaT cells assessed as micronuclei formation at 1 uM after 24 hrs by Hoechst 33258/FITC staining-based […]; assay type: cell-based; outline: as §1
A-431 [9] = assay: Induction of apoptosis in human A431 cells assessed as increase in histone-associated DNA fragments in mononucleosomes after 24 hrs by ELISA; assay type: functional, cell-based; outline: as §2
MDA-MB-231 [10] = assay: Induction of apoptosis in human MDA-MB-231 cells assessed as increase in histone-associated DNA fragments in mononucleosomes after 24 hrs by ELISA; assay type: functional, cell-based; outline: as §2
MDA-MB-231 [11] = assay: Cytotoxicity against human MDA-MB-231 cells after 48 hrs by MTT assay; assay type: functional, cell-based; settings: MDA-MB-231, 48 h
Outline: (§4)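 Cells in DMEM with 10% FBS were plated at 2 × 10^4 per well and left overnight, then treated for 48 h at 0.6–20 µM (six concentrations) from 10 mM DMSO stocks. MTT was added for 2 h, and formazan was dissolved in DMSO and read at 570 nm. Viability was expressed as % of control, with IC50 taken from dose-response curves. Results are mean ± SD of three independent experiments.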

A-431 [12] = assay: Induction of apoptosis in human A431 cells assessed as increase in histone-associated DNA fragments in oligonucleosomes after 24 hrs by ELISA; assay type: functional, cell-based; outline: as §2
HaCaT [13] = assay: Induction of apoptosis in human HaCaT cells after 24 hrs by FITC Annexin V/propidium iodide staining-based FACScan flow cytometric analysis; assay type: cell-based; outline: as §3
Tubulin (Homo sapiens) [14] = molecular target: T1, Tubulin (Homo sapiens); assay: Inhibition of tubulin polymerization in human SKOV3 cells assessed as micronuclei formation at 1 uM after 24 hrs by ELISA; assay type: cell-based
HaCaT [15] = assay: Induction of apoptosis in human HaCaT cells assessed as increase in histone-associated DNA fragments in mononucleosomes after 24 hrs by ELISA; assay type: cell-based; outline: as §2
MCF7 [16] = assay: Induction of apoptosis in human MCF7 cells assessed as increase in histone-associated DNA fragments in oligonucleosomes after 24 hrs by ELISA; assay type: functional, cell-based; outline: as §2
[17] = Cytotoxicity against human CCD39Lu cells after 48 hrs by MTT assay; assay type: cell-based; outline: as §4
MCF7 [18] = assay: Induction of apoptosis in human MCF7 cells assessed as increase in histone-associated DNA fragments in mononucleosomes after 24 hrs by ELISA; assay type: functional, cell-based; outline: as §2
Tubulin (Homo sapiens) [19] = molecular target: T1, Tubulin (Homo sapiens); assay: Inhibition of tubulin polymerization in human A431 cells assessed as perturbation in cytoskeleton structure at 1 uM after 24 hrs by ELISA; assay type: cell-based
Tubulin [20] = assay: Inhibition of tubulin polymerization in human HaCaT cells assessed as perturbation in cytoskeleton structure at 1 uM after 24 hrs by Hoechst 33258/FITC staining-based […]; assay type: cell-based; outline: as §1
HeLa [21] = assay: Cell cycle arrest in human HeLa cells assessed as accumulation of cells at G2/M phase at 0.1 to 1 uM after 24 hrs by propidium iodide staining-based FACS analysis; assay type: functional
Outline: (§5)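 Cells were seeded at 5 × 10^5 per well in DMEM with 10% FBS and left overnight, then exposed to 0.1, 0.5 or 1 µM for 24 h. DMSO served as the negative control and 50 nM camptothecin as the positive control. Cells were trypsinized, fixed in 70% ethanol for 30 min at 4 °C, stained with 50 µg/mL PI plus 100 µg/mL RNase A for 30 min in the dark, and analysed by flow cytometry. Results are mean ± SD of three experiments, compared by ANOVA with Dunnett's test.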

A-431 [22] = assay: Cell cycle arrest in human A431 cells assessed as accumulation of cells at G2/M phase at 0.1 to 1 uM after 24 hrs by propidium iodide staining-based FACS analysis; assay type: functional; outline: as §5
Tubulin (Homo sapiens) [23] = molecular target: T1, Tubulin (Homo sapiens); assay: Inhibition of tubulin polymerization in human MCF7 cells assessed as micronuclei formation at 1 uM after 24 hrs by Hoechst 33258/FITC staining-based […] analysis; assay type: cell-based; outline: as §1
Tubulin (Homo sapiens) [24] = molecular target: T1, Tubulin (Homo sapiens); assay: Inhibition of tubulin polymerization in human MDA-MB-231 cells assessed as perturbation in cytoskeleton structure at 1 uM after 24 hrs by ELISA; assay type: cell-based
MCF7 [25] = assay: Induction of apoptosis in human MCF7 cells assessed as increase in histone-associated DNA fragments in mononucleosomes at 0.1 uM after 24 hrs by ELISA; assay type: functional, cell-based; outline: as §2
MDA-MB-231 [26] = assay: Induction of apoptosis in human MDA-MB-231 cells assessed as increase in histone-associated DNA fragments in mononucleosomes at 0.1 uM after 24 hrs by ELISA; assay type: functional, cell-based; outline: as §2
HeLa [27] = assay: Potency index, ratio of CA-4 IC50 to compound IC50 for cytotoxicity against human HeLa cells; assay type: functional
SK-OV-3 [28] = assay: Induction of apoptosis in human SKOV3 cells assessed as increase in histone-associated DNA fragments in oligonucleosomes at 0.1 uM after 24 hrs by ELISA; assay type: functional, cell-based; outline: as §2

Row | inhibition (Tubulin (Homo sapiens) [19]) | inhibition (INH) (Tubulin [20]) | inhibition (Tubulin (Homo sapiens) [24]) | Structure (SMILES) | inhibition (Tubulin (Homo sapiens) [2]) | inhibition (INH) (Tubulin [5]) | Activity (MDA-MB-231 [6]) | inhibition (INH) (Tubulin [8]) | IC50 (MDA-MB-231 [11]) [nM] | Activity (HaCaT [13]) | inhibition (Tubulin (Homo sapiens) [14]) | IC50 [17] [nM] | Activity (A-431 [22]) | inhibition (Tubulin (Homo sapiens) [23]) | other results
1 | Active | Active | Active | COc1ccc(-c2ocnc2-c2cc(Br)c(OC)c(OC)c2)cc1SC | Active | Active | Dose-dependent effect | Active | 920 | Dose-dependent effect | Active | > 20000 | Active | Active | inhibition (Tubulin (Homo sapiens) [1]): Active; inhibition (Tubulin (Homo sapiens) [3]): Active; Activity (SK-OV-3 [4]): Dose-dependent effect; inhibition (Tubulin (Homo sapiens) [7]): Active; Activity (A-431 [9]): Dose-dependent effect; Activity (MDA-MB-231 [10]): Dose-dependent effect; Activity (A-431 [12]): Dose-dependent effect; Activity (HaCaT [15]): Dose-dependent effect; Activity (MCF7 [16]): Dose-dependent effect; Activity (MCF7 [18]): Dose-dependent effect; Activity (HeLa [21]): Dose-dependent effect
2 | Active | Active | Active | COc1ccc(-c2ocnc2-c2cc(OC)c(SC)c(OC)c2)cc1O | Active | Active | Dose-dependent effect | Active | 710 | Dose-dependent effect | Active | > 20000 | Active | Active | Activity (MCF7 [25]): Active; Activity (MDA-MB-231 [26]): Active; Ratio IC50 (HeLa [27]): 10; Activity (SK-OV-3 [28]): Active

— ChEMBL document CHEMBL4145466, “Design, synthesis, and biological evaluation of novel combretastatin A-4 thio derivatives as microtubule targeting agents” (Eur J Med Chem, 2018)
